Screens (PubChem BioAssay)
This is a sample that favours compounds with a hit; in the whole collection about 1.9% have one here.
Autophagy mod = autophagy modulation, high-content screen; MEF GFP-LC3 puncta imaging; test concentration mostly 10 µM; calls only at 10 µM (by protocol); hit rate 0.98% among 190,000; AID 463193;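 active = percentage of spot-positive cells more than 3 SD above its plate mean, without a fluorescence outlier flag or 80% toxicity; inconclusive = no clear call, values can overlap the other calls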
Furin inh = blocks human furin protease activity | inhibition, % at 20 µM or 30 µM | AID 463115 | hit rate 0.061% among 220,000 | purified furin, fluorogenic substrate cleavage | P09958; in the data active = inhibition above about 25%
Target sequence (P09958 108-714 limits assumed): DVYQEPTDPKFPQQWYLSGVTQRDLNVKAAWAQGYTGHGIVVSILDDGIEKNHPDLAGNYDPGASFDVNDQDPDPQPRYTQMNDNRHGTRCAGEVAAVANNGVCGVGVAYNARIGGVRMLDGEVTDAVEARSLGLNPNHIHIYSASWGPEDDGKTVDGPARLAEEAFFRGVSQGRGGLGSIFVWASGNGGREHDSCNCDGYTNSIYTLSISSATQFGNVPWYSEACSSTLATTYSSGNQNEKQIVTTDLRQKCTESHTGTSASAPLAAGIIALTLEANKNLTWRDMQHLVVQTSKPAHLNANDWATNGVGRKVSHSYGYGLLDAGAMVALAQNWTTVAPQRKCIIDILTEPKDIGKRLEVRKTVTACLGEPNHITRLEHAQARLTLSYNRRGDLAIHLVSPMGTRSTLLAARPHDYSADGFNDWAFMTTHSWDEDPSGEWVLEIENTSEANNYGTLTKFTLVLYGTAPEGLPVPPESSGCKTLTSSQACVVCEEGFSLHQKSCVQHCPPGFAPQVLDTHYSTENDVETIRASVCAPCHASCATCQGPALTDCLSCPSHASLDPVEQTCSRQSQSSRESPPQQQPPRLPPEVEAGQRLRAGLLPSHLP
MT stabilizer = stabilizes microtubules in HeLa cells; HeLa tubulin immunostaining HCS, 24 h; share of cells brighter than vehicle mean+2SD; hit rate 0.83% among 200,000; % tubulin-high responders, % at 10 µM; AID 2205;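 active = plate Z-score above 3 for both tubulin-high and condensed-nucleus cell shares, with cell loss under 80%, at 10 µM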;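 also: anti alpha tubulin signal scored within the nucleus-defined area of each cell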
b-catenin transl = beta-catenin nuclear translocation modulation; nuclear translocation activity, % at 5 µM; HeLa beta-catenin nuclear translocation, immunofluorescence imaging; AID 1665; hit rate 0.3% among 190,000;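 active = nuclear translocation activity above 50% at 5 µM, with a well cell count of 50 or more; inconclusive = wells under 50 cells across six images, flagged as toxic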;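 also: per-cell ratio of nuclear to cytoplasmic median beta-catenin stain intensity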
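Test system: human HeLa cell line; Doses: 5 µM primary, 0.02–20 µM confirmation; Incubation: 24 h compound exposure, 37°C; Detection: beta-catenin immunofluorescence imaging with DAPI; Read-out: beta-catenin nuclear/cytoplasmic ratio, % activation.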
HSV augment = HSV replication enhancement. HSV replication augmentation in cells, fold increase. maximum fold increase. hit rate 0.005% among 220,000. AID 1956; in the data active = maximum fold increase above about 1.5; inconclusive = no clear call, values can overlap the other calls; tested in PC3 cells
Insulin prom up = MIN6 insulin promoter up-regulation; MIN6 insulin promoter-GFP reporter, high-content imaging; stronger effect = higher value; z-score at 5 µM; hit rate 0.3% among 190,000;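 active = z-score above 3 at 5 µM with at least 500 cells counted in the well; inconclusive = wells under 500 cells, flagged as cytotoxic or low count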
Hits are given with their value; 0 = inactive; ? = inconclusive; - = no result shown; + = active, no number.

SMILES	Autophagy mod	Furin inh	MT stabilizer	b-catenin transl	HSV augment	Insulin prom up
CC(=O)c1ccc(Nc2cc(C)nc3ccccc23)cc1	0	0	27	0	0	0
CCC1=Nc2cc(C(=O)NCc3ccco3)ccc2Sc2ccccc21	0	0	24	55	0	0
O=C1C(=O)c2ccc(-c3ccccc3)cc2-c2ccccc21	+	0	0	0	0	?
CCCOc1cccc(NC(=O)c2cc(C)oc2C)c1	0	0	0	0	0	0
Cc1noc(C)c1COc1cccc(C(=O)NCCc2c[nH]c3ccccc23)c1	0	0	23.9	0	0	0
Cc1cc(N2CCN(C)CC2)nc2ccc(NC(=S)NCCN3CCc4ccccc4C3)cc12	+	0	0	0	0	0
COc1cc(C(=O)N/N=C(\c2ccccc2)c2ccccn2)cc(OC)c1OC	0	0	0	0	0	0
O=C(NC1CCN(C(=O)N2c3ccccc3Sc3ccccc32)CC1)c1ccccc1Cl	0	0	0	0	0	0
C[C@]12C(=O)N(c3ccc(Cl)cc3)C(=O)N1[C@@H]1c3ccccc3OC[C@@H]1[C@H]2c1ccccc1	-	-	-	-	0	-
Cc1ccc(NC(=S)NC(=O)c2ccc(F)cc2)cc1S(=O)(=O)Nc1cccc(Cl)c1	0	0	20	0	0	0
O=C1OCC2=C1C(c1ccc(F)cc1)c1cc3c(cc1N2)OCO3 (centres undefined)	0	0	0	74	0	0
N#Cc1nc(Cc2ccccc2)oc1NCc1ccccc1	0	0	0	0	0	0
O=C1NC2(CCN(Cc3ccccc3)CC2)Oc2ccccc21	0	0	0	0	0	-
CCOc1ccc(OCC)c(NC(=O)CN2CCN(c3cccc(C)c3)CC2)c1	0	0	0	0	-	-
CN(CC(=O)NCCc1ccccc1)S(=O)(=O)c1ccccc1	0	0	0	0	0	0
COc1ccc(N2CCN(C(=O)c3cc4c(-c5cccc(OC)c5)nn(C)c4s3)CC2)cc1	+	0	0	0	0	0
CC(=O)Oc1ccc2oc(-c3ccccc3)c(C(N)=O)c2c1	-	0	-	0	0	0
O=C(Nc1cc(C(F)(F)F)cc(C(F)(F)F)c1)Nc1cnn(-c2ccc([N+](=O)[O-])cc2)c1C(F)(F)F	-	0	-	0	0	0
CCc1cccc(Nc2cc(C)nc3ncnn23)c1	0	0	0	0	-	0
Cc1ccccc1C(=O)Nc1ccc(-c2nnc(SC(C)C(=O)O)n2C)cc1 (centres undefined)	-	0	-	0	0	-
O=C(CC12CC3CC(CC(C3)C1)C2)NC(=S)NCc1ccco1	0	0	0	0	0	0
Cc1ccc(-c2csc(NC(=S)NC(=O)/C=C/c3ccco3)n2)cc1	0	0	32	0	0	0
O=Cc1cc2ccccc2nc1SCc1ccc(Cl)cc1	0	0	28	0	0	0
COc1ccccc1/C=C/C(=O)NC(=S)NC(C)C	0	0	0	0	0	0
Cc1ccnc(NC(c2cccnc2)c2ccc3cccnc3c2O)c1 (centres undefined)	0	0	0	0	0	0
SMILES	Autophagy mod	Furin inh	MT stabilizer	b-catenin transl	HSV augment	Insulin prom up
C[C@@]12CCC=C[C@H]1[C@H](c1ccc(F)c(/C=C/c3ccccc3)c1)N(Cc1ccccc1)C2=O	-	0	-	0	0	-
Cc1cc(C)nc(-n2ncc3c2CC(C)CC3=O)n1 (centres undefined)	-	0	-	0	0	0
O=C(CSCc1ccc(Cl)cc1)Nc1ccc(-c2nnc(-c3ccccc3)o2)cc1	+	0	0	0	0	0
CCN(CC)c1ccc(NC(=O)c2ccccc2F)cc1	0	0	52	-	0	0
C#C[C@]1(O)CC[C@H]2[C@@H]3CCc4cc(OC)ccc4[C@H]3CC[C@@]21C	+	0	0	0	0	-
Cc1ccc([N+](=O)[O-])cc1N=C(c1cccc(Br)c1)N1CCOCC1	0	0	0	0	0	0
O=C(Nc1ccccc1N1CCN(c2ccccc2)CC1)c1ccccc1	0	0	0	0	0	0
O=C(Nc1c(O)c2ccccc2[nH]c1=O)c1ccco1	-	0	-	0	0	0
Cc1cc(C)n(-c2ccc(OCC(=O)O)nn2)n1	0	0	0	0	0	3.3
O=C(CCC1CCCN(C(=O)c2ccco2)C1)NCc1ccccc1F (centres undefined)	0	0	0	0	0	0
COc1ccc(NC(=O)CSc2nc(C)c3c(c2C#N)CCCC3)cc1	0	0	0	0	0	0
Cc1ccnc(SCc2cc(=O)c(OC(=O)c3ccco3)co2)n1	0	0	0	0	0	0
Cc1ccc(NC(=O)c2ccc(NCCc3ccccc3)c([N+](=O)[O-])c2)cc1F	+	0	0	0	0	0
CCC(CC)N1CCN(CC2CC=CCC2)CC1 (centres undefined)	0	0	0	0	0	0
O=C1/C(=C/c2ccncc2)CCC/C1=C\c1ccncc1	+	0	31	-	0	?
Cc1cc(C)c(OCC(=O)N/N=C/c2ccc3c(c2)OCO3)c(C)c1	0	0	26	0	0	-
Cc1cc(C)nc(N2CCCC(CCC(=O)NCc3ccc(F)c(F)c3)C2)n1 (centres undefined)	0	0	0	0	0	0
CC(=O)N1CCN(Cc2nc3cc(NC(=O)c4ccccc4)ccc3n2C)CC1	0	0	0	0	0	3.37
Cc1cnn(-c2nc(-c3ccccc3)cc(-c3ccccc3)n2)c1	0	0	0	0	0	0
COc1ccc(Cl)cc1NC(=O)CN(C)CC(=O)Nc1ccccc1N1CCOCC1	0	0	22.1	85.5	0	0
COc1ccc(/C=C(\C#N)c2nc3ccc(C)cc3[nH]2)cc1Oc1ccc(C(F)(F)F)cc1[N+](=O)[O-]	+	0	0	0	-	0
COc1ccc(NC(=O)c2nc[nH]c2C(=O)Nc2ccccc2C)cc1	0	0	54.4	79.6	0	0
Clc1ccc(-c2csc(=Nc3cccnc3)n2CCCn2ccnc2)cc1Cl	+	0	0	0	0	0
COc1ccc(OC)c(Nc2nc3nonc3nc2N2CCCC(C)C2)c1 (centres undefined)	+	0	0	0	0	0
Cc1cc(Cl)ccc1OC(C)C(=O)Nc1ccccc1N1CCOCC1 (centres undefined)	+	0	0	0	-	0
SMILES	Autophagy mod	Furin inh	MT stabilizer	b-catenin transl	HSV augment	Insulin prom up
C/C(CCC12CC3CC(CC(C3)C1)C2)=N\NC(N)=S	+	0	0	-	0	-
O=C(C1=C[C@H](C2CC2)C[C@H](OCCCCO)O1)N1CCN(Cc2ccccc2)CC1	0	0	0	0	0	3.7
CCCN1CCC(=NNc2ccc(S(=O)(=O)N3CCOCC3)cc2[N+](=O)[O-])CC1	0	0	14	120	0	-
O=c1oc2ccccc2c(Nc2ccccc2O)c1[N+](=O)[O-]	0	0	0	0	0	-
CCc1nnc(NC(=O)CSc2nnc(C3CCCCC3)n2-c2cccc(Cl)c2)s1	0	29	0	0	0	-
CCOC(=O)C=C(C(=O)OCC)C(=O)OCC	0	0	0	0	0	0
Cn1cc(Br)c(C(=O)NN2C(=O)C3C(C2=O)C2C=CC3C23CC3)n1 (centres undefined)	0	0	0	0	0	0
